This passage reports IC50 and Activity results from ChEMBL document CHEMBL2375357, “Design, synthesis and cytotoxicity of cell death mechanism of rotundic acid derivatives” (Bioorg Med Chem Lett, 2013).

What all share (format): functional, cell-based
Experiment [1] concerns NCI-H446. The experiment is described as follows: Cytotoxicity against human NCI-H446 cells after 24 hrs by MTT assay. Conditions: NCI-H446, 24 h. In a few lines: (§1)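 MTT antiproliferative assay on human tumour lines A-375 (melanoma), SPC-A1 (lung adenocarcinoma), HeLa (cervical), HepG2 (hepatoma) and NCI-H446 (small cell lung cancer). Parent rotundic acid run alongside as positive control. IC50 given as mean ± SD, n = 3, each experiment repeated at least three times. Values above 100 μM reported as >100.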
(Tetrazolium dyes change colour on reduction, which living cells bring about.)

Experiment [2] has as its system HeLa. Briefly: Cytotoxicity against human HeLa cells after 24 hrs by MTT assay. In a few lines: as §1
Experiment [3] relates to HepG2. Briefly: Cytotoxicity against human HepG2 cells after 24 hrs by MTT assay. Particulars: HepG2, 24 h. In short, it runs like this: as §1
Experiment [4] relates to A-375. Briefly: Cytotoxicity against human A375 cells after 24 hrs by MTT assay. Particulars: A-375, 24 h. In a few lines:
as §1

Experiment [5] can be described thus: Cytotoxicity against human SPC-A1 cells after 24 hrs by MTT assay. Conditions: SPCA1, 24 h. In short, it runs like this:
as §1

For experiment [6], the system named is HeLa. Briefly: Induction of apoptosis in human HeLa cells assessed as increase in caspase 3 cleavage after 24 hrs by Western blot analysis. In short, it runs like this: (§2)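 HeLa cells treated 24 h at 10, 20 and 40 μM. Cisplatin (10 μg/ml) served as positive-control treatment, with an untreated control group for comparison. Bax, Bcl-2, cytochrome C, caspase-3 and cleaved caspase-3 protein levels detected by western blot. Bax/Bcl-2 ratio derived from the band levels. Significance tested against the control group.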
Background: In western blotting, separated proteins are transferred to a membrane and probed.

Experiment [7] concerns HeLa. Briefly: Induction of apoptosis in human HeLa cells assessed as increase in caspase 3 expression at 10 to 40 uM after 24 hrs by Western blot analysis. In short, it runs like this: as §2
Experiment [8] deals with HeLa. Briefly: Induction of apoptosis in human HeLa cells assessed as increase in ratio of Bax to Bcl2 expression after 24 hrs by Western blot analysis. In short, it runs like this:
as §2

For experiment [9], the system named is HeLa. The experiment is described as follows: Induction of apoptosis in human HeLa cells assessed as increase in cytochrome C expression after 24 hrs by Western blot analysis. In a few lines:
as §2

For experiment [10], the system named is HeLa. Briefly: Induction of apoptosis in human HeLa cells assessed as increase in Bax expression after 24 hrs by Western blot analysis. In short, it runs like this:
as §2

The test system of experiment [11] is HeLa. Briefly: Induction of apoptosis in human HeLa cells assessed as decrease in Bcl2 expression after 24 hrs by Western blot analysis. In short, it runs like this:
as §2

pIC50: −log10 of the molar value. Calls of active or inactive are those of the source. No cut-off for these calls is given here.

As usually defined, the pIC50 is −log10 of the IC50, conventionally taken in molar units.

In the case of `CC(CO)NC(=O)[C@]12CC[C@@H](C)[C@@](C)(O)[C@H]1C1=CC[C@@H]3[C@@]4(C)CC[C@H](O)[C@@](C)(CO)[C@@H]4CC[C@@]3(C)[C@]1(C)CC2` (stereo partly specified), the negative logarithm of the IC50 (pIC50) in experiment [1] was 4.40; in [2] it was 4.54; in experiment [3], 4.26; in experiment [4], 4.45; in [5], less than 4.00.
Turning to `CC(=O)OC[C@@]1(C)[C@@H]2CC[C@]3(C)[C@H](CC=C4[C@H]5[C@](C(=O)Nc6ccccc6)(CC[C@@H](C)[C@@]5(C)O)CC[C@]43C)[C@@]2(C)CC[C@@H]1OC(C)=O`, the pIC50 is 4.61 in experiment [1]; 4.80 in experiment [2]; 4.65 in experiment [3]; 4.75 in [4]; 4.79 in experiment [5].
With `C[C@@H]1CC[C@]2(C(=O)NCCCO)CC[C@]3(C)C(=CC[C@@H]4[C@@]5(C)CC[C@H](O)[C@@](C)(CO)[C@@H]5CC[C@]43C)[C@@H]2[C@]1(C)O`, the pIC50 in [1] was 4.68; in [2], 4.75; in experiment [3], 4.11; in experiment [4], 4.90; in experiment [5], 4.08.
Take `CC(=O)OC[C@@]1(C)[C@@H]2CC[C@]3(C)[C@H](CC=C4[C@H]5[C@](C(=O)NCCCO)(CC[C@@H](C)[C@@]5(C)O)CC[C@]43C)[C@@]2(C)CC[C@@H]1OC(C)=O`: the negative logarithm of the IC50 (pIC50) is 5.29 in [1]; 5.16 in [2]; 5.26 in experiment [3]; 5.48 in experiment [4]; 4.87 in experiment [5].
Turning to `CC(=O)OC[C@@]1(C)[C@@H]2CC[C@]3(C)[C@H](CC=C4[C@H]5[C@](C(=O)Nc6ccccc6CO)(CC[C@@H](C)[C@@]5(C)O)CC[C@]43C)[C@@]2(C)CC[C@@H]1OC(C)=O`, the negative logarithm of the IC50 (pIC50) in experiment [1] was 5.15; in experiment [2], 5.48; in experiment [3], 5.35; in [4], 5.43; in [5] it was 5.09.
With `C[C@@H]1CC[C@]2(C(=O)Nc3ccccc3CO)CC[C@]3(C)C(=CC[C@@H]4[C@@]5(C)CC[C@H](O)[C@@](C)(CO)[C@@H]5CC[C@]43C)[C@@H]2[C@]1(C)O`, the negative logarithm of the IC50 (pIC50) was 4.86 in [1]; 4.91 in experiment [2]; less than 4.00 in [3]; 4.72 in experiment [4]; less than 4.00 in experiment [5].
Turning to `C[C@@H]1CC[C@]2(C(=O)O)CC[C@]3(C)C(=CC[C@@H]4[C@@]5(C)CC[C@H](O)[C@@](C)(CO)[C@@H]5CC[C@]43C)[C@@H]2[C@]1(C)O` [ROTUNDIC ACID], the pIC50 is 4.94 in experiment [1]; 4.50 in [2]; 5.13 in [3]; 4.78 in [4]; 4.08 in experiment [5].
As to `CC(=O)OC[C@@]1(C)[C@@H]2CC[C@]3(C)[C@H](CC=C4[C@H]5[C@](C(=O)O)(CC[C@@H](C)[C@@]5(C)O)CC[C@]43C)[C@@]2(C)CC[C@@H]1OC(C)=O`, the negative-log IC50 (pIC50) is 5.15 in experiment [1]; 4.88 in experiment [2]; 5.16 in [3]; 4.94 in experiment [4]; 4.63 in [5].
Regarding `CC(=O)OCc1ccccc1NC(=O)[C@]12CC[C@@H](C)[C@@](C)(O)[C@H]1C1=CC[C@@H]3[C@@]4(C)CC[C@H](OC(C)=O)[C@@](C)(COC(C)=O)[C@@H]4CC[C@@]3(C)[C@]1(C)CC2`, the pIC50 in experiment [1] is 4.16; in [2] it was 5.37; in [3], 4.91; in experiment [4] it was 5.04; in experiment [5], 4.88.
With `CC(=O)OC[C@@]1(C)[C@@H]2CC[C@]3(C)[C@H](CC=C4[C@H]5[C@](C(=O)NCc6ccccc6)(CC[C@@H](C)[C@@]5(C)O)CC[C@]43C)[C@@]2(C)CC[C@@H]1OC(C)=O`, the negative-log IC50 (pIC50) in experiment [1] was 4.57; in experiment [2], 4.72; in experiment [3], 4.71; in experiment [4] it was 4.86; in experiment [5], 4.92.
On to `CC(=O)OC[C@@]1(C)[C@@H]2CC[C@]3(C)[C@H](CC=C4[C@H]5[C@](C(=O)NCCO)(CC[C@@H](C)[C@@]5(C)O)CC[C@]43C)[C@@]2(C)CC[C@@H]1OC(C)=O`, for which the Activity result in experiment [6], in experiment [8], in [10] and in experiment [11] was “Dose-dependent effect” throughout. The result in experiment [7] and in [9] was Active. For the same molecule, the negative logarithm of the IC50 (pIC50) in [1] is 5.18; in experiment [2], 5.55; in experiment [3], 5.36; in [4], 5.26; in [5] it was 5.44.
Regarding `CC(=O)OCCCNC(=O)[C@]12CC[C@@H](C)[C@@](C)(O)[C@H]1C1=CC[C@@H]3[C@@]4(C)CC[C@H](OC(C)=O)[C@@](C)(COC(C)=O)[C@@H]4CC[C@@]3(C)[C@]1(C)CC2`, the pIC50 in experiment [1] was 4.89; in experiment [2] it was 5.37; in experiment [3], 4.92; in experiment [4], 5.00; in experiment [5], 4.92.
In the case of `CC(=O)OC[C@@]1(C)[C@@H]2CC[C@]3(C)[C@H](CC=C4[C@H]5[C@](C(=O)NC(C)CO)(CC[C@@H](C)[C@@]5(C)O)CC[C@]43C)[C@@]2(C)CC[C@@H]1OC(C)=O` (stereo partly specified), the pIC50 in [1] was 5.26; in [2], 4.95; in experiment [3], 5.14; in experiment [4], 5.32; in experiment [5], 4.89.
`C[C@@H]1CC[C@]2(C(=O)Nc3ccccc3)CC[C@]3(C)C(=CC[C@@H]4[C@@]5(C)CC[C@H](O)[C@@](C)(CO)[C@@H]5CC[C@]43C)[C@@H]2[C@]1(C)O`: the negative-log IC50 (pIC50) in experiment [1] is 4.15; in experiment [2], 4.64; in [3], 4.19; in experiment [4] it was 4.15; in [5], less than 4.00.
`C[C@@H]1CC[C@]2(C(=O)NCCO)CC[C@]3(C)C(=CC[C@@H]4[C@@]5(C)CC[C@H](O)[C@@](C)(CO)[C@@H]5CC[C@]43C)[C@@H]2[C@]1(C)O`: the pIC50 in experiment [1] is 4.61; in experiment [2], less than 4.00; in [3], 4.34; in experiment [4] it was 4.67; in [5], less than 4.00.
For `CC(=O)OCC(C)NC(=O)[C@]12CC[C@@H](C)[C@@](C)(O)[C@H]1C1=CC[C@@H]3[C@@]4(C)CC[C@H](OC(C)=O)[C@@](C)(COC(C)=O)[C@@H]4CC[C@@]3(C)[C@]1(C)CC2` (stereo partly specified), the pIC50 in experiment [1] is 4.83; in experiment [2], 5.28; in experiment [3], 5.04; in experiment [4], 5.29; in experiment [5], 4.72.
For the molecule `CC(=O)OCCNC(=O)[C@]12CC[C@@H](C)[C@@](C)(O)[C@H]1C1=CC[C@@H]3[C@@]4(C)CC[C@H](OC(C)=O)[C@@](C)(COC(C)=O)[C@@H]4CC[C@@]3(C)[C@]1(C)CC2`, the pIC50 in experiment [1] was 4.73; in experiment [2], 5.27; in experiment [3], 5.35; in experiment [4] it was 5.38; in experiment [5], 5.03.
As to `C[C@@H]1CC[C@]2(C(=O)NCc3ccccc3)CC[C@]3(C)C(=CC[C@@H]4[C@@]5(C)CC[C@H](O)[C@@](C)(CO)[C@@H]5CC[C@]43C)[C@@H]2[C@]1(C)O`, the negative-log IC50 (pIC50) is less than 4.00 in [1]; 4.55 in experiment [2]; less than 4.00 in experiment [3]; less than 4.00 in experiment [4]; less than 4.00 in experiment [5].
